In ChEMBL document CHEMBL1121993, “A specific inhibitor of IgE-antibody formation: n-pentyl beta-D-fructopyranoside” (1982):

Assays:
Format in all cases: functional
Mus musculus [1] = organism: Mus musculus; assay: Evaluated for effect against passive cutaneous anaphylaxis in female BALB/c mice immunized with 10 ug of DNP-As and 2 mg of Al(OH3) after day 10; PCA (log2)
Summary of the method: (§1)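 Female BALB/c mice received 10 μg DNP-As and 2 mg Al(OH)3 on day 0, then 100 (mg/kg)/day po in 2% NaHCO3 for 5 days after immunization. Sera were taken on days 10, 21 and 30 and pooled from five mice. PCA was done in normal male Wistar rats: serum id in duplicate, then 1 mg DNP-As with 5 mg Evans blue iv; titer is the greatest dilution with a reaction >5 mm.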

Mus musculus [2] = organism: Mus musculus; assay: Evaluated for effect against passive cutaneous anaphylaxis in female BALB/c mice immunized with 10 ug of DNP-As and 2 mg of Al(OH3) after day 21; PCA (log2); summary of the method: as §1
Rattus norvegicus [3] = organism: Rattus norvegicus; assay: Evaluated for effect against passive hemagglutinination in rats immunized with DNP-As and B. pertussis; PHA(log2)
Summary of the method: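 Rats were immunized day 0 with 1 mg DNP-As plus 10¹⁰ killed B. pertussis, boosted day 5 with 0.5 mg DNP-As alone, and titers read on day 8. Dosing was 100 (mg/kg)/day ip for 5 days from day 0. Serum dilutions were incubated with DNP-As-coupled sheep erythrocytes for 2 h at 37 °C; complete agglutination endpoint as 2^n; means ± SE, eight rats.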

Mus musculus [4] = organism: Mus musculus; assay: Evaluated for effect against passive hemagglutinination in female BALB/c mice immunized with 10 ug of DNP-As and 2 mg of Al(OH3) after day 10; PHA(log2)
Summary of the method: (§2)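 Female BALB/c mice were given 10 μg DNP-As and 2 mg Al(OH)3 on day 0, then 100 (mg/kg)/day po in 2% NaHCO3 for 5 days after immunization. Pooled sera from five mice (days 10, 21, 30) were serially diluted and mixed with sheep red cells coupled to DNP-As via glutaraldehyde, then held 2 h at 37 °C. Titer is the greatest dilution with complete agglutination, expressed as n of 2^n.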

Mus musculus [5] = organism: Mus musculus; assay: Evaluated for effect against passive cutaneous anaphylaxis in female BALB/c mice immunized with 10 ug of DNP-As and 2 mg of Al(OH3) after day 30; PCA (log2); summary of the method: as §1
Rattus norvegicus [6] = organism: Rattus norvegicus; assay: Evaluated for effect against passive cutaneous anaphylaxis in rats immunized with DNP-As and B. pertussis; PCA (log2)
Summary of the method: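 Rats were immunized with 1 mg DNP-As and 10^10 B. pertussis on day 0 and boosted with 0.5 mg DNP-As on day 5. Drug was given at 100 (mg/kg)/day ip for 5 days from day 0, and serum was taken on day 8. PCA was read in male Wistar rats after id serum, with iv DNP-As and Evans blue. Titer is the greatest dilution with a spot >5 mm; means ± SE of eight rats.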

Mus musculus [7] = organism: Mus musculus; assay: Evaluated for effect against passive hemagglutinination in female BALB/c mice immunized with 10 ug of DNP-As and 2 mg of Al(OH3) after day 21; PHA(log2); summary of the method: as §2
Mus musculus [8] = organism: Mus musculus; assay: Evaluated for effect against passive hemagglutinination in female BALB/c mice immunized with 10 ug of DNP-As and 2 mg of Al(OH3) after day 30; PHA(log2); summary of the method: as §2
Rattus norvegicus [9] = organism: Rattus norvegicus; assay: Evaluated for effect against passive cutaneous anaphylaxis in female wistar rats; PCA (log2)
Summary of the method: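 Female Wistar rats (190–210 g) were immunized with 1 mg DNP-As plus 10^10 killed B. pertussis on day 0 and boosted with 0.5 mg DNP-As on day 5; serum was taken on day 8. Drug was given at 100 (mg/kg)/day po in 2% NaHCO3 for 5 days from day 0. Serum was then tested by PCA in normal male rats (Evans blue readout, >5 mm cutoff). Values are means ± SE, n=8.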

Mus musculus [10] = organism: Mus musculus; assay: Evaluated for effect against passive hemagglutinination (PHA) in female BALB/c mice immunized with 10 ug of DNP-As and 2 mg of Al(OH3) after day 21; PHA(log2); summary of the method: as §2
Mus musculus [11] = organism: Mus musculus; assay: Evaluated for effect against passive cutaneous anaphylaxis (PCA) in female BALB/c mice immunized with 10 ug of DNP-As and 2 mg of Al(OH3) after day 10; PCA (log2); summary of the method: as §1
Rattus norvegicus [12] = organism: Rattus norvegicus; assay: Evaluated for effect against passive hemagglutinination in female wistar rats; PHA(log2)
Summary of the method: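 Female Wistar rats were immunized with 1 mg DNP-As plus 10¹⁰ killed B. pertussis on day 0, boosted on day 5 with 0.5 mg DNP-As, and sera taken on day 8. Compound in 2% NaHCO₃ was given at 100 (mg/kg)/day po for 5 days from day 0. Hemagglutination used DNP-As-coupled sheep RBC, 2 h at 37 °C; titer is the highest complete-agglutination dilution (log2); mean ± SE, eight rats.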

Mus musculus [13] = organism: Mus musculus; assay: Evaluated for effect against passive cutaneous anaphylaxis (PCA) in female BALB/c mice immunized with 10 ug of DNP-As and 2 mg of Al(OH3) after day 21; PCA (log2); summary of the method: as §1
Mus musculus [14] = organism: Mus musculus; assay: Evaluated for effect against passive hemagglutinination (PHA) in female BALB/c mice immunized with 10 ug of DNP-As and 2 mg of Al(OH3) after day 10; PHA(log2); summary of the method: as §2
Mus musculus [15] = organism: Mus musculus; assay: Evaluated for effect against passive cutaneous anaphylaxis (PCA) in female BALB/c mice immunized with 10 ug of DNP-As and 2 mg of Al(OH3) after day 30; PCA (log2); summary of the method: as §1
Mus musculus [16] = organism: Mus musculus; assay: Evaluated for effect against passive hemagglutinination (PHA) in female BALB/c mice immunized with 10 ug of DNP-As and 2 mg of Al(OH3) after day 30; PHA(log2); summary of the method: as §2

OC[C@@]1(OCc2ccccc2)OC[C@@H](O)[C@H](O)[C@@H]1O
PCA (Mus musculus [1]): 8.6 | PCA (Mus musculus [2]): 9 | PHA (Rattus norvegicus [3]): 9 | PHA (Mus musculus [4]): 6 | PCA (Mus musculus [5]): 8.4 | PCA (Rattus norvegicus [6]): 7 | PHA (Mus musculus [7]): 5 | PHA (Mus musculus [8]): 6

CCO[C@]1(CO)OC[C@@H](O)[C@H](O)[C@@H]1O
PCA (Rattus norvegicus [9]): 6.7 | PHA (Mus musculus [10]): 5 | PCA (Mus musculus [11]): 7.9 | PHA (Rattus norvegicus [12]): 8.5 | PHA (Rattus norvegicus [3]): 7.9 | PCA (Mus musculus [13]): 8.3 | PHA (Mus musculus [14]): 5 | PCA (Mus musculus [15]): 7.8 | PCA (Rattus norvegicus [6]): 7.1 | PHA (Mus musculus [16]): 6

CCO[C@@]1(CO)O[C@H](CO)[C@@H](O)[C@@H]1O
PCA (Rattus norvegicus [6]): 6.5

CCCCO[C@@]1(CO)O[C@H](CO)[C@@H](O)[C@@H]1O
PCA (Rattus norvegicus [6]): 6.7

CCCO[C@@]1(CO)O[C@H](CO)[C@@H](O)[C@@H]1O
PCA (Rattus norvegicus [6]): 7.3

CCO[C@]1(CO)O[C@H](CO)[C@@H](O)[C@@H]1O
PCA (Rattus norvegicus [6]): 6.1

O=P1(N(CCCl)CCCl)NCCCO1 (centres undefined) [CYCLOPHOSPHAMIDE ANHYDROUS]
PHA (Rattus norvegicus [3]): 1.3 | PCA (Rattus norvegicus [6]): <2
